Test results taken from ChEMBL document CHEMBL1133018, “Deltorphin II analogues with 6-hydroxy-2-aminotetralin-2-carboxylic acid in position 1” (J Med Chem, 2000).
*1 amine or outer side, *2 acyl side, *3 side chain or, on linkers, in order; H or OH if unused. Where a SMILES comes first, the peptide text is derived from it. [ ]: non-standard residue; d: D form. X1 = O=C([C@@]1(N[*:1])CCc2cc(O)ccc2C1)[*:2]; X2 = O=C([C@]1(N[*:1])CCc2cc(O)ccc2C1)[*:2]

How the values were obtained:
[1] = organism: Rattus norvegicus; assay: Stimulation of [35S]GTP-gamma-S, binding at the concentration of 1 uM.; format: functional
Summary of the method: (§1)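 Rat frontal cortex crude membranes, 10 µg protein, in 50 mM Tris-HCl with 1 mM EGTA, 3 mM MgCl2, 100 mM NaCl. Incubated with 30 µM GDP and 0.05 nM [35S]GTPγS, 1 h at 30 °C. Nonspecific binding taken with 10 µM unlabeled GTPγS. Filtered and counted. Stimulation expressed as % of specific binding, mean ± SEM of three triplicate experiments.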

[2] = biological target: T1, Delta-type opioid receptor (Rattus norvegicus, UniProt P33533); assay: Binding affinities against delta 2 opioid receptor of rat brain using [3H]Ile5,6-deltorphin II as radioligand.
T1 sequence (P33533 whole entry): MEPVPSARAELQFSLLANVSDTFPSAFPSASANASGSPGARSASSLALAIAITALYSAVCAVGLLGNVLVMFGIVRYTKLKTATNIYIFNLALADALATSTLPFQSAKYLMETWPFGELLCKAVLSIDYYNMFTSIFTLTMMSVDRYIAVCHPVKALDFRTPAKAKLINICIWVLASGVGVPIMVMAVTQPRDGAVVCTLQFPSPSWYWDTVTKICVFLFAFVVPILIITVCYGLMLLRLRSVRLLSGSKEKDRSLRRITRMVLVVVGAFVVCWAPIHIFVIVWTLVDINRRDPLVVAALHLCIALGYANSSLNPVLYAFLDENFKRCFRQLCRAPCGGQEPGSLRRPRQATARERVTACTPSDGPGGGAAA
Summary of the method: (§2)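 Wistar rat brain (minus cerebellum) membranes, 300-500 µg protein, 50 mM Tris-HCl pH 7.4. Displacement of [3H]pClPhe4-DPDPE (0.8 nM, 25 °C, 90 min) or [3H]Ile5,6-deltorphin II (0.5 nM, 35 °C, 45 min). Filtration, scintillation counting. Nonspecific binding defined with 10 µM naloxone. Ki as mean ± SEM of 3-5 runs in duplicate; Hill slopes also fitted.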

[3] = biological target: Mu-type opioid receptor (Cavia porcellus, UniProt P97266); assay: inhibitory concentration for inhibition of electrically induced smooth muscle contractions of GPI (guinea pig ileum) myenteric-plexus-longitudinal muscle strips.; format: functional, tissue-based
Chain of Mu-type opioid receptor (P97266 whole entry): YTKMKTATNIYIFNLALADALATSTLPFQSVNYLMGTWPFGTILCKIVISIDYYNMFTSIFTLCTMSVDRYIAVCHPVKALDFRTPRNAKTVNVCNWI
Summary of the method: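 Longitudinal muscle-myenteric plexus strips from ileum of male guinea pigs (400-600 g), electrically stimulated under standard conditions. IC50 taken as 50% inhibition of twitch, mean ± SEM of 4-6 measurements. Where no IC50 was reached, % inhibition is given at 10^-6 or 10^-5 M (n = 4).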

[4] = biological target: Mu-type opioid receptor (Rattus norvegicus) (UniProt P33535)
Chain of Mu-type opioid receptor (Rattus norvegicus) (P33535 whole entry, looked up): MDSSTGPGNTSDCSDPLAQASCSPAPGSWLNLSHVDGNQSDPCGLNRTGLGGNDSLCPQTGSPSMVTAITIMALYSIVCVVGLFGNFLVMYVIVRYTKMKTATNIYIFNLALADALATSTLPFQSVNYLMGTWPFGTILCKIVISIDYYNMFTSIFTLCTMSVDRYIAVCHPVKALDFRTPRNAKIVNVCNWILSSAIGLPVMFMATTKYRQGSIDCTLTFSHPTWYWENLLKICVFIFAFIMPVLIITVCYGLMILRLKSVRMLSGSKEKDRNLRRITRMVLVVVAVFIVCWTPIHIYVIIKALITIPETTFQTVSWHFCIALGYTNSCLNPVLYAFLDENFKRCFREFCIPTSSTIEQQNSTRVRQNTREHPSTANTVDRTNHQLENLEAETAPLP

[5] = biological target: Delta-type opioid receptor (Rattus norvegicus) (UniProt P33533)
Chain of Delta-type opioid receptor (Rattus norvegicus) (P33533 whole entry): as the sequence (P33533 whole entry) above

[6] = biological target: T1, Delta-type opioid receptor; assay: Binding affinities against Opioid receptor delta 1 of rat brain using [3H]p-Cl-Phe4-DPDPE as radioligand.; summary of the method: as §2
[7] = biological target: Delta-type opioid receptor (Rattus norvegicus) (UniProt P33533); remark: listed apart in the source
[8] = organism: Rattus norvegicus; assay: Stimulation of [35S]GTP-gamma-S, binding at the concentration of 0.1 uM.; format: functional; summary of the method: as §1
[9] = biological target: Delta-type opioid receptor (Rattus norvegicus) (UniProt P33533); remark: listed apart in the source
[10] = biological target: Mu-type opioid receptor (Rattus norvegicus) (UniProt P33535); remark: listed apart in the source

Structure (SMILES)	Stimulation [1] [%]	Ki [2] [nM]	IC50 [3] [nM]	Hill coefficient [4]	Hill coefficient [5]	Ki [6] [nM]	Hill coefficient [7]	Stimulation [8] [%]	Hill coefficient [9]	Hill coefficient [10]
CC[C@H](C)[C@H](NC(=O)[C@H](CCC(=O)O)NC(=O)[C@H](Cc1ccccc1)NC(=O)[C@H](C)NC(=O)[C@]1(N)CCc2cc(O)ccc2C1)C(=O)N[C@H](C(=O)NCC(N)=O)[C@@H](C)CC (H-[X2]AFEIIG-NH2)	136.9	1	> 10000	-1.09	-0.5	0.94	-0.42	–	–	–
CC[C@H](C)[C@H](NC(=O)[C@H](CCC(=O)O)NC(=O)[C@H](Cc1ccccc1)NC(=O)[C@H](C)NC(=O)[C@@]1(N)CCc2cc(O)ccc2C1)C(=O)N[C@H](C(=O)NCC(N)=O)[C@@H](C)CC (H-[X1]AFEIIG-NH2)	–	0.34	5130	–	-0.69	0.16	–	155	-0.34	-1.01
